# Results as given in ChEMBL document CHEMBL1142636 (2000).
# How the values were obtained:
# [1] = system: K562; experiment: Growth inhibition of human K562 cells; type: functional
# [2] = system: NCI-H460; experiment: Growth inhibition of human NCI-H460 cells; type: functional
# [3] = system: DMS-273; experiment: Growth inhibition of human DMS273 cells; type: functional
# [4] = system: SW-620; experiment: Growth inhibition of human SW620 cells; type: functional
# In short: (§1)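 Tested at the NCI in its human disease-oriented in vitro screen of 60 tumour cell lines, following the Monks et al. methods. Activity is expressed as GI50, given as log molar values.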
# [5] = system: KM-20L2; experiment: Growth inhibition of human KM20L2 cells; type: functional
# [6] = system: 786-0; experiment: Growth inhibition of human 786-0 cells; type: functional
# [7] = system: RXF 393; experiment: Growth inhibition of human […] cells; type: functional
# [8] = system: SNB-19; experiment: Growth inhibition of human SNB19 cells; type: functional; in short: as §1
# [9] = system: SF-268; experiment: Growth inhibition of human SF268 cells; type: functional; in short: as §1
# [10] = system: HT-29; experiment: Growth inhibition of human HT29 cells; type: functional
# [11] = system: MOLT-4; experiment: Growth inhibition of human MOLT4 cells; type: functional
# [12] = system: Malme-3M; experiment: Growth inhibition of human MALME-3M cells; type: functional
# [13] = Growth inhibition of human OVACR8 cells; type: functional
# [14] = Growth inhibition of human LXFL529 cells; type: functional; conditions: LXFL 529
# [15] = system: M14; experiment: Growth inhibition of human M14 cells; type: functional
# [16] = system: SK-MEL-2; experiment: Growth inhibition of human SK-MEL-2 cells; type: functional; in short: as §1
# [17] = system: SK-MEL-5; experiment: Growth inhibition of human SK-MEL-5 cells; type: functional; in short: as §1
# [18] = system: TK-10; experiment: Growth inhibition of human TK10 cells; type: functional; in short: as §1
# [19] = system: SNB-75; experiment: Growth inhibition of human SNB75 cells; type: functional; in short: as §1
# [20] = system: HCC 2998; experiment: Growth inhibition of human HCC2998 cells; type: functional
# [21] = system: NCI-H522; experiment: Growth inhibition of human NCI-H522 cells; type: functional
# [22] = system: CCRF-CEM; experiment: Growth inhibition of human CCRF-CEM cells; type: functional
# [23] = system: SR; experiment: Growth inhibition of human SR cells; type: functional; in short: as §1
# [24] = system: SF-539; experiment: Growth inhibition of human SF539 cells; type: functional; in short: as §1
# [25] = system: HCT-15; experiment: Growth inhibition of human HCT15 cells; type: functional
# [26] = system: NCI-H322M; experiment: Growth inhibition of human NCI-H322M cells; type: functional
# [27] = system: LOX IMVI; experiment: Growth inhibition of human LOX IMVI cells; type: functional
# [28] = system: HCT-116; experiment: Growth inhibition of human HCT116 cells; type: functional
# [29] = system: HOP-92; experiment: Growth inhibition of human HOP92 cells; type: functional
# [30] = Growth inhibition of human OVACR4 cells; type: functional
# [31] = system: UACC-62; experiment: Growth inhibition of human UACC62 cells; type: functional; in short: as §1
# [32] = Growth inhibition of human […] cells; type: functional
# [33] = system: ACHN; experiment: Growth inhibition of human ACHN cells; type: functional
# [34] = system: M19-MEL; experiment: Growth inhibition of human M19-MEL cells; type: functional
# [35] = system: HOP-62; experiment: Growth inhibition of human HOP62 cells; type: functional
# [36] = Growth inhibition of human HL60(TB) cells; type: functional, HL-60(TB); conditions: HL-60
# [37] = system: DLD-1; experiment: Growth inhibition of human DLD1 cells; type: functional
# [38] = Growth inhibition of human OVACR5 cells; type: functional
# [39] = system: SN12C; experiment: Growth inhibition of human SN12C cells; type: functional; in short: as §1
# [40] = Growth inhibition of human DMS144 cells; type: functional
# [41] = system: NCI-H226; experiment: Growth inhibition of human NCI-H226 cells; type: functional
# [42] = system: A549; experiment: Growth inhibition of human A549 cells; type: functional
# [43] = system: KM12; experiment: Growth inhibition of human KM12 cells; type: functional
# [44] = Growth inhibition of human RPMI8266 cells; type: functional
# [45] = system: U-251; experiment: Growth inhibition of human U251 cells; type: functional; in short: as §1
# [46] = system: SK-OV-3; experiment: Growth inhibition of human SK-OV-3 cells; type: functional; in short: as §1
# [47] = system: IGROV-1; experiment: Growth inhibition of human IGROV1 cells; type: functional
# [48] = system: SK-MEL-28; experiment: Growth inhibition of human SK-MEL-28 cells; type: functional; in short: as §1
# [49] = system: UO-31; experiment: Growth inhibition of human UO31 cells; type: functional; in short: as §1
# [50] = system: XF498; experiment: Growth inhibition of human XF498 cells; type: functional; in short: as §1
# [51] = system: COLO 205; experiment: Growth inhibition of human COLO205 cells; type: functional
structure (smiles),measurement,setting,value
CC(C)=CCCC1(C)C=Cc2c(ccc3c2[nH]c2cc(O)c(C)cc23)O1 (stereo unspecified),GI50,[1],5.62 µM
same,GI50,[2],4.68 µM
same,GI50,[3],5.01 µM
same,GI50,[4],4.68 µM
same,GI50,[5],5.25 µM
same,GI50,[6],4.27 µM
same,GI50,[7],5.25 µM
same,GI50,[8],25.1 µM
same,GI50,[9],5.01 µM
same,GI50,[10],4.9 µM
same,GI50,[11],4.17 µM
same,GI50,[12],5.25 µM
same,GI50,[13],3.8 µM
same,GI50,[14],5.13 µM
same,GI50,[15],3.89 µM
same,GI50,[16],6.46 µM
same,GI50,[17],4.9 µM
same,GI50,[18],16.6 µM
same,GI50,[19],12.9 µM
same,GI50,[20],4.68 µM
same,GI50,[21],3.89 µM
same,GI50,[22],5.01 µM
same,GI50,[23],5.5 µM
same,GI50,[24],4.57 µM
same,GI50,[25],5.01 µM
same,GI50,[26],6.61 µM
same,GI50,[27],4.57 µM
same,GI50,[28],8.71 µM
same,GI50,[29],4.27 µM
same,GI50,[30],7.94 µM
same,GI50,[31],9.33 µM
same,GI50,[32],4.79 µM
same,GI50,[33],6.76 µM
same,GI50,[34],6.92 µM
same,GI50,[35],4.79 µM
same,GI50,[36],9.55 µM
same,GI50,[37],8.91 µM
same,GI50,[38],19.5 µM
same,GI50,[39],4.68 µM
same,GI50,[40],7.08 µM
same,GI50,[41],7.08 µM
same,GI50,[42],6.61 µM
same,GI50,[43],4.79 µM
same,GI50,[44],6.61 µM
same,GI50,[45],4.57 µM
COc1ccc2c([nH]c3cc(O)c(C)cc32)c1CC=C(C)C,GI50,[1],5.75 µM
same,GI50,[2],5.62 µM
same,GI50,[3],8.51 µM
same,GI50,[4],6.76 µM
same,GI50,[5],16.2 µM
same,GI50,[6],4.37 µM
same,GI50,[8],25.1 µM
same,GI50,[9],9.55 µM
same,GI50,[11],4.9 µM
same,GI50,[12],17.4 µM
same,GI50,[13],4.47 µM
same,GI50,[14],8.71 µM
same,GI50,[46],25.1 µM
same,GI50,[15],1.62 µM
same,GI50,[16],25.1 µM
same,GI50,[47],2.29 µM
same,GI50,[17],8.13 µM
same,GI50,[18],5.01 µM
same,GI50,[19],11.5 µM
same,GI50,[20],5.5 µM
same,GI50,[21],5.89 µM
same,GI50,[22],5.37 µM
same,GI50,[23],7.24 µM
same,GI50,[24],7.94 µM
same,GI50,[48],25.1 µM
same,GI50,[25],5.13 µM
same,GI50,[26],10.7 µM
same,GI50,[27],4.37 µM
same,GI50,[49],14.5 µM
same,GI50,[28],12 µM
same,GI50,[29],7.94 µM
same,GI50,[30],22.4 µM
same,GI50,[31],9.12 µM
same,GI50,[32],5.37 µM
same,GI50,[33],9.33 µM
same,GI50,[50],25.1 µM
same,GI50,[34],12.3 µM
same,GI50,[36],7.94 µM
same,GI50,[37],9.12 µM
same,GI50,[38],25.1 µM
same,GI50,[40],20.9 µM
same,GI50,[51],25.1 µM
same,GI50,[41],25.1 µM
same,GI50,[42],8.51 µM
same,GI50,[44],8.32 µM
same,GI50,[45],5.89 µM
Cc1cc2c(cc1O)[nH]c1cc3c(cc12)C=CC(C)(C)O3,GI50,[1],25.1 µM
same,GI50,[2],5.37 µM
same,GI50,[3],5.01 µM
same,GI50,[4],7.59 µM
same,GI50,[5],9.33 µM
same,GI50,[7],4.9 µM
same,GI50,[8],25.1 µM
same,GI50,[9],6.76 µM
same,GI50,[10],11.7 µM
same,GI50,[11],0.00324 µM
same,GI50,[12],10 µM
same,GI50,[13],4.57 µM
same,GI50,[14],9.33 µM
same,GI50,[46],25.1 µM
same,GI50,[15],6.03 µM
same,GI50,[16],25.1 µM
same,GI50,[47],22.9 µM
same,GI50,[17],17.4 µM
same,GI50,[18],25.1 µM
same,GI50,[19],11.2 µM
same,GI50,[20],6.76 µM
same,GI50,[21],8.32 µM
same,GI50,[22],20 µM
same,GI50,[23],6.46 µM
same,GI50,[24],4.07 µM
same,GI50,[48],14.5 µM
same,GI50,[25],8.71 µM
same,GI50,[26],13.2 µM
same,GI50,[27],3.98 µM
same,GI50,[49],11.5 µM
same,GI50,[28],12.9 µM
same,GI50,[29],9.77 µM
same,GI50,[30],10.5 µM
same,GI50,[31],6.76 µM
same,GI50,[32],7.24 µM
same,GI50,[33],9.33 µM
same,GI50,[50],25.1 µM
same,GI50,[34],19.5 µM
same,GI50,[35],7.94 µM
same,GI50,[36],6.92 µM
same,GI50,[37],12.9 µM
same,GI50,[38],17.8 µM
same,GI50,[39],6.31 µM
same,GI50,[40],10.7 µM
same,GI50,[51],25.1 µM
same,GI50,[41],19.1 µM
same,GI50,[42],6.46 µM
same,GI50,[43],5.25 µM
same,GI50,[44],9.12 µM
same,GI50,[45],6.03 µM
